According to ChEMBL document CHEMBL1240337, “Identification of proteases that regulate erythrocyte rupture by the malaria parasite Plasmodium falciparum” (Nat Chem Biol, 2008):
The source made the active and inactive calls. The calls are words filed in the database; no cut-off is given here.

Columns and labels:
[1] = target: T1, Protease, putative (Plasmodium falciparum 3D7) (UniProt Q8I1Y2); experiment: Inhibition of Plasmodium falciparum 3D7 PFD0230c-mediated rupture of infected human red blood cells at 1 to 100 uM after 24 hrs by propidium iodide staining-based FACS analysis
T1 sequence (whole entry): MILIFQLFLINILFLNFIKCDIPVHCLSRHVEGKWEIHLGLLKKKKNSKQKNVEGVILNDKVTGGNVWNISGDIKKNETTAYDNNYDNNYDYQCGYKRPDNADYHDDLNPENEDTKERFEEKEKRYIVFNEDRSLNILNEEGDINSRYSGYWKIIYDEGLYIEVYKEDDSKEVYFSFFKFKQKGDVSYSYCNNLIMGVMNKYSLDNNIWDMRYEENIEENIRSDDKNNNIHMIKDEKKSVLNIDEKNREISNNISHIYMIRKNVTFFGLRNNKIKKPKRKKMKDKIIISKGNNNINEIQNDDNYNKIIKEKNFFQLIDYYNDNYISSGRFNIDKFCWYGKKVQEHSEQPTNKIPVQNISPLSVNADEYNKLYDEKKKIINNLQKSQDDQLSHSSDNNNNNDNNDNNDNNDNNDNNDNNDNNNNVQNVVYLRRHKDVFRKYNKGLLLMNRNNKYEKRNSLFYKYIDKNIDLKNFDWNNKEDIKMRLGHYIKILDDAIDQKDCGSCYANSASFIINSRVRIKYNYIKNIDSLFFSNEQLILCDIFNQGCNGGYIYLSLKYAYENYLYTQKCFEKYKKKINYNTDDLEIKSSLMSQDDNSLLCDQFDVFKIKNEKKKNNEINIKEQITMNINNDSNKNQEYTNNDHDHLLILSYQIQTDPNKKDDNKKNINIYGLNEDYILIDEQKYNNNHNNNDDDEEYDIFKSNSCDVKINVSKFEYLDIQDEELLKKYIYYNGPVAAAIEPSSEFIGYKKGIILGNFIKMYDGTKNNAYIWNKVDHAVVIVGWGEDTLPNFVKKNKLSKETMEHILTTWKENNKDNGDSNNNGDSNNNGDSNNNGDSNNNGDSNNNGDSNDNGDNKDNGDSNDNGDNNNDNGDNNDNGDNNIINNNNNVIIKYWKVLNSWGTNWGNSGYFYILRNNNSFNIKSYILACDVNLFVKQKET
Method in brief: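 Schizonts at 36 h post invasion treated in triplicate with 1–100 µM inhibitor for 24 h, then propidium iodide stained and analyzed by flow cytometry. Schizont accumulation is expressed as fold increase over the DMSO control.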

[2] = target: T2, Falcipain-3 (Plasmodium falciparum 3D7) (UniProt Q8IIL0); experiment: Inhibition of Plasmodium falciparum 3D7 falcipain-3 by fluorescence spectrophotometry
T2 sequence (whole entry): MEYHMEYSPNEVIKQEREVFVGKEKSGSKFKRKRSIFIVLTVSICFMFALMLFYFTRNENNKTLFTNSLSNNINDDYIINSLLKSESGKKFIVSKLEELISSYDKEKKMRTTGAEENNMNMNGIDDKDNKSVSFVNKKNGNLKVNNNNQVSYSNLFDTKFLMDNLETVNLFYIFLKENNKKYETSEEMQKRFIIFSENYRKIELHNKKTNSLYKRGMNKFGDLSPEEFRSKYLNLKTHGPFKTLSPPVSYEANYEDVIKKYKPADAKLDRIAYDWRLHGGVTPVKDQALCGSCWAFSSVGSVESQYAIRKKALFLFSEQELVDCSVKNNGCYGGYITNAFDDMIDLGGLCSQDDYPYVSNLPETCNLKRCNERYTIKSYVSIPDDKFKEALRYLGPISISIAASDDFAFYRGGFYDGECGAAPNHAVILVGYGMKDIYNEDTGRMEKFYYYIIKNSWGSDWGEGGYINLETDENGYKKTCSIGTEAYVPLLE

[3] = target: T3, Cysteine proteinase falcipain-1 (Plasmodium falciparum 3D7) (UniProt Q8I6V0); experiment: Inhibition of Plasmodium falciparum 3D7 falcipain-1 by fluorescence spectrophotometry
T3 sequence (whole entry): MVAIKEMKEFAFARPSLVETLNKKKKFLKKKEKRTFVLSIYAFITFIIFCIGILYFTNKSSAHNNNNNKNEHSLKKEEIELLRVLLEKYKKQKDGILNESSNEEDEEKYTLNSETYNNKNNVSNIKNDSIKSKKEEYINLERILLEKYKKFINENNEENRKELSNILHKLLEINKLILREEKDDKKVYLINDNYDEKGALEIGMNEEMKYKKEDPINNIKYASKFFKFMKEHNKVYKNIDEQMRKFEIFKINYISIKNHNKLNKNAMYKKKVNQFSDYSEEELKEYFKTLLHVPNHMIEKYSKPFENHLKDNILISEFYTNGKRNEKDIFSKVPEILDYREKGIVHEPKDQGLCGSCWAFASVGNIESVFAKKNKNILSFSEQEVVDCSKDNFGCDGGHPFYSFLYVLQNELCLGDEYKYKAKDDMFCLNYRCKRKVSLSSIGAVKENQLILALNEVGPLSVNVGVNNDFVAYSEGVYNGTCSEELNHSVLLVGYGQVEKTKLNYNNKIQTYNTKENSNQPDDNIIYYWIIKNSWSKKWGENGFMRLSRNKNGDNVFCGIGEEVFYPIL

[4] = target: T1, Protease, putative (Plasmodium falciparum 3D7); experiment: Inhibition of Plasmodium falciparum 3D7 PFD0230c-mediated SERA5 processing at 1 1 to 100 uM after 6 to 8 hrs by SDS-PAGE
Method in brief: (§1)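 Percoll-enriched schizonts (36–40 h post invasion) treated with inhibitor for 6–8 h in serum-free RPMI. Medium run on 8% SDS-PAGE; schizont pellet solubilized in SDS loading buffer. SERA5 detected by western blot with a monoclonal recognizing the P50 product; PfSUB1 detected with antisera.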

[5] = target: T4, Probable cathepsin C (Plasmodium falciparum 3D7) (UniProt Q8IIJ9); experiment: Inhibition of Plasmodium falciparum 3D7 cathepsin C by fluorescence spectrophotometry
T4 sequence (whole entry): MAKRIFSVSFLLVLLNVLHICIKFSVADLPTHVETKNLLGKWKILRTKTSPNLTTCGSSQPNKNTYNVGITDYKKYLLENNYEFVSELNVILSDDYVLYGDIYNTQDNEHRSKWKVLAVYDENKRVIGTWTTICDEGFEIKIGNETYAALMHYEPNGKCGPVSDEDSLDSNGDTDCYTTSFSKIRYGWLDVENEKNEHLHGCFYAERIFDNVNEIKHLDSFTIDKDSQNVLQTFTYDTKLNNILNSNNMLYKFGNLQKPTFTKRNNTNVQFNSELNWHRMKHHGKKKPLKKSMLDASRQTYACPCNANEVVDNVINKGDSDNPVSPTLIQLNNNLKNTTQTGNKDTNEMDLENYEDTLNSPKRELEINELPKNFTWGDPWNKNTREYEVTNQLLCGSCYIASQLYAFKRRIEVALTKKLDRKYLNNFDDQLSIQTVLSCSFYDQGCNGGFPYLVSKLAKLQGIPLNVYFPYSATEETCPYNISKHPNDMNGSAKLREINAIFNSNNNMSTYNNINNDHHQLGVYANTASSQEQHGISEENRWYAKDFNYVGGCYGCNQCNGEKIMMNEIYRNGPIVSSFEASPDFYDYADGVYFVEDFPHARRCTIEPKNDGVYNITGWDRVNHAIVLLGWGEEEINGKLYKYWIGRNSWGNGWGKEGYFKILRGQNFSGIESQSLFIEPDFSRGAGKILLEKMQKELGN

Plasmodium falciparum [6] = experiment: Inhibition of Plasmodium falciparum 3D7 falcipain-2 by fluorescence spectrophotometry
Plasmodium falciparum [7] = experiment: Inhibition of Plasmodium falciparum SUB1-mediated SERA5 processing at 1 1 to 100 uM after 6 to 8 hrs by SDS-PAGE; method in brief: as §1
[8] = target: T1, Protease, putative (Plasmodium falciparum 3D7); experiment: Inhibition of Plasmodium falciparum 3D7 PFD0230c-mediated rupture of infected human red blood cells at 10 uM after 24 hrs by giemsa staining
Method in brief: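 Giemsa-stained thin blood films were read from schizonts exposed at 36 h post invasion to 10 µM inhibitor, to assess rupture and morphology.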

Plasmodium falciparum [9] = experiment: Inhibition of Plasmodium falciparum SUB1-mediated rupture of infected human red blood cells at 50 uM after 24 hrs by propidium iodide staining-based FACS analysis
Method in brief: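 Early schizonts (~36 h post invasion) given 50 µM compound (final) for 24 h at 37 °C, then glutaraldehyde-fixed, Triton-permeabilized and propidium iodide stained. Flow cytometric schizont fraction normalized to DMSO controls.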

Plasmodium falciparum [10] = experiment: Displacement of JCP104 from Plasmodium falciparum SUB1 at 50 uM by SDS-PAGE
[11] = target: T1, Protease, putative (Plasmodium falciparum 3D7); experiment: Inhibition of Plasmodium falciparum 3D7 PFD0230c-mediated rupture of infected human red blood cells after 24 hrs by propidium iodide staining-based FACS analysis
Method in brief: (§2)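 Synchronous early schizonts (~36 h post invasion) exposed to inhibitor for 24 h at 37 °C. Cells fixed in 0.05% glutaraldehyde/PBS overnight at 4 °C, permeabilized with 0.25% Triton X-100 and stained with propidium iodide. Flow cytometry gated ring and schizont populations as fractions of total parasitemia, normalized to averaged DMSO wells. Triplicate runs.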

[12] = target: T1, Protease, putative (Plasmodium falciparum 3D7); experiment: Inhibition of Plasmodium falciparum 3D7 PFD0230c by fluorescence spectrophotometry
Plasmodium falciparum [13] = experiment: Antiplasmodial activity against Plasmodium falciparum schizont infected in human erythrocytes assessed as effect on parasite ring-to-schizont morphology at 1 to 100 uM after 24 by propidium iodide staining-based FACS analysis; assay type: functional, organism-based
Plasmodium falciparum [14] = experiment: Antiplasmodial activity against Plasmodium falciparum schizont infected in human erythrocytes assessed as inhibition of ring-stage parasite growth at 1 to 100 uM after 24 by propidium iodide staining-based FACS analysis; assay type: functional, organism-based
Plasmodium falciparum [15] = experiment: Antiplasmodial activity against Plasmodium falciparum schizont infected in human erythrocytes assessed as effect on schizont morphology at 1 to 100 uM after 24 by propidium iodide staining-based FACS analysis; assay type: functional, organism-based
Plasmodium falciparum [16] = experiment: Antiplasmodial activity against Plasmodium falciparum schizont infected in human erythrocytes assessed as blockade of parasite-mediated rupture of erythrocytes after 24 by propidium iodide staining-based FACS analysis; assay type: functional, organism-based; method in brief: as §2
[17] = Cytotoxicity against african green monkey BSC1 cells after 24 hrs by celltiter glo assay; assay type: cell-based; conditions: chlorocebus aethiops, bsc-1, 24 h
Method in brief: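 BSC-1 African green monkey kidney epithelial cells exposed to compounds; viability read by CellTiter-Glo luminescence.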

[18] = Inhibition of Plasmodium falciparum SUB1 by fluorescence spectrophotometry
Method in brief: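 Recombinant PfSUB1 cleavage of the fluorogenic peptide substrate pepF1-6R measured over a range of inhibitor concentrations. IC50 taken from the curve fit.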

[19] = target: T5, Preprocathepsin c, putative (Plasmodium falciparum 3D7) (UniProt Q8I0V1); experiment: Inhibition of Plasmodium falciparum 3D7 PFL2290w by fluorescence spectrophotometry
T5 sequence (whole entry): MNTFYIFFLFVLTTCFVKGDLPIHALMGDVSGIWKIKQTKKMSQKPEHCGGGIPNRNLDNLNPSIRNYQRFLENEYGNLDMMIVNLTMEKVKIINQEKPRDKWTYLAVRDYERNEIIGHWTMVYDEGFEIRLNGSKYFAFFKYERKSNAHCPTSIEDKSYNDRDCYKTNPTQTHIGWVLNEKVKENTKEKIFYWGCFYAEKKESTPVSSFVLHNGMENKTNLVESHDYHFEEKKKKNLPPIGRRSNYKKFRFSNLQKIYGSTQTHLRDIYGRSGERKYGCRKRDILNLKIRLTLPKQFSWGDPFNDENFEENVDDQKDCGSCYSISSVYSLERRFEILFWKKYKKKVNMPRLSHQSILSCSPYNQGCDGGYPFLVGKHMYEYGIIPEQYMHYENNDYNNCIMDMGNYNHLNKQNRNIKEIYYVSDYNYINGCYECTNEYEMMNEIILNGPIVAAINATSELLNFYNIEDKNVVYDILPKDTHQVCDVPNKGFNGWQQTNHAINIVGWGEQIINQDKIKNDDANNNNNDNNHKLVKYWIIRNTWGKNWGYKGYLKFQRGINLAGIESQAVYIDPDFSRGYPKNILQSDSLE

## O=C(N[C@H](/C=C/S(=O)(=O)c1ccccc1)CCc1ccccc1)C1CCCN1 (stereo not given in full)
[1]
  inhibition: inactive
[2]
  inhibition: inactive
[3]
  inhibition: Active
[4]
  inhibition: Active
[5]
  inhibition: Active
Plasmodium falciparum [6]
  inhibition: inactive
Plasmodium falciparum [7]
  inhibition: Active
[8]
  inhibition: inactive

## O=C(CCCC[C@H]1SC[C@H]2NC(=O)N[C@H]21)Nc1ccc2c(Cl)c(OCCc3ccccc3)oc(=O)c2c1
Plasmodium falciparum [9]
  Activity: Active
  inhibition: Active
Plasmodium falciparum [10]
  Activity: Active

## N[C@@H](Cc1ccc(O)c([N+](=O)[O-])c1)C(=O)N[C@H](/C=C/S(=O)(=O)c1ccccc1)CCc1ccccc1
[4]
  inhibition: Active
[11]
  inhibition: Dose-dependent effect
Plasmodium falciparum [7]
  inhibition: Active
[12]
  inhibition: Active
[8]
  inhibition: Active

## O=C(CCCCCNC(=O)CCCC[C@H]1SC[C@H]2NC(=O)N[C@H]21)NCCCCCC(=O)Nc1ccc2c(Cl)c(OCCc3ccccc3)oc(=O)c2c1
Plasmodium falciparum [13]
  Activity: inactive
Plasmodium falciparum [14]
  inhibition: Active
Plasmodium falciparum [15]
  Activity: inactive
Plasmodium falciparum [16]
  EC50: 22 µM
[4]
  inhibition: Active
Plasmodium falciparum [7]
  inhibition: Active
[17]
  Activity: Non-toxic
[18]
  IC50: 18 µM

## NC(=O)[C@H](Cc1ccc(O)cc1)NC(=O)CCCCCCCCCCS(=O)(=O)/C=C/[C@H](CCc1ccccc1)NC(=O)[C@@H](N)Cc1ccc(O)c([N+](=O)[O-])c1
[19]
  inhibition: Active
[5]
  inhibition: Active

## CCOC(=O)[C@H]1O[C@@H]1C(=O)N[C@H](C(=O)NCCc1ccc(O)cc1)[C@@H](C)CC
[8]
  inhibition: Active

## O=C(CCCC[C@H]1SC[C@H]2NC(=O)N[C@H]21)NCCCCCC(=O)Nc1ccc2c(Cl)c(OCCc3ccccc3)oc(=O)c2c1
Plasmodium falciparum [9]
  Activity: Active
  inhibition: Active
Plasmodium falciparum [10]
  Activity: Active
